In assay [1] the target is T1, Quinolone resistance protein NorA (Staphylococcus aureus) (UniProt P0A0J7).
T1 sequence (whole entry): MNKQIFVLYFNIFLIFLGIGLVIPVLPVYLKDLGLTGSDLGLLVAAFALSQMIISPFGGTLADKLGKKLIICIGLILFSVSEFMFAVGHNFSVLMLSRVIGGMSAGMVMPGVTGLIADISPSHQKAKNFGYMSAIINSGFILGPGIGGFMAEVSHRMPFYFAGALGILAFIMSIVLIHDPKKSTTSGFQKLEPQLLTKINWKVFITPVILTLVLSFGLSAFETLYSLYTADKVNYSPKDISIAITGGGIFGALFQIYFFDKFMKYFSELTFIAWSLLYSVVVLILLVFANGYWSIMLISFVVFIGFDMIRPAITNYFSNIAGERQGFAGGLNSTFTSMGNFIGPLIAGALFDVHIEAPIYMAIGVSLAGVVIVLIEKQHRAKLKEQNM
Put plainly: Inhibition of NorA in Staphylococcus aureus SA1199B harboring GrlA A116E mutant assessed as inhibition of ethidium bromide efflux at 50 uM measured after 5 mins by fluorometric method relative to control. A digest of the protocol: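 S. aureus SA-1199B; test compounds at 50 µM. EtBr loss was measured fluorometrically in their presence and compared with their absence to give percentage reduction in efflux.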

Assay [2] concerns the target T1, Quinolone resistance protein NorA (Staphylococcus aureus). As to the kind of experiment: Inhibition of Staphylococcus aureus SAK2378 norA assessed as potentiation of CPX-induced antimicrobial activity up to 100 ug/ml by checkerboard assay. A digest of the protocol:
(§1)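 Checkerboard microdilution of compound against CPX, with MICs set by CLSI microdilution. Applies to S. aureus SA-1199B and SA-K2378. Compound alone was tested up to 100 µg/mL. The read-out is fold reduction of the CPX MIC.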

For assay [3] the target is unchanged. Put plainly: Inhibition of NorA in Staphylococcus aureus SA1199B harboring GrlA A116E mutant assessed as potentiation of CPX-induced antimicrobial activity up to 100 ug/ml by checkerboard assay. Summed up:
as §1

Assay [4] addresses Quinolone resistance protein NorA (Staphylococcus aureus, UniProt P0A0J7, A116E). As to the kind of experiment: Inhibition of NorA in Staphylococcus aureus SA1199B harboring GrlA A116E mutant assessed as inhibition of ethidium bromide efflux after 5 mins by fluorometric method. Summed up: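 S. aureus SA-1199B; EtBr loss measured fluorometrically, with compound present versus absent, giving percentage reduction in efflux. Increasing inhibitor concentrations were tested, and IC50 was read by inspecting the dose-response plots.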

Activity calls are given as the source filed them. No cut-off for these calls is given here.

The source of these data is ChEMBL document CHEMBL4043064, “Pharmacophore-Based Repositioning of Approved Drugs as Novel Staphylococcus aureus NorA Efflux Pump Inhibitors” (J Med Chem, 2017).

What is called inhibition is the relative decrease from the control value, in per cent. Broadly, the IC50 is the concentration at which inhibition is half-maximal.

As to `CCN(CCCCOC(=O)c1ccc(OC)c(OC)c1)C(C)Cc1ccc(OC)cc1` (centres undefined), the inhibition in assay [1] was determined as 45.2%.

Turning to `CCCc1nn(C)c2c(=O)[nH]c(-c3cc(S(=O)(=O)N4CCN(C)CC4)ccc3OCC)nc12`, the inhibition in assay [1] was found to be 22.9%.

Turning to `CCCOc1ccc(-c2cc(OCCN(CC)CC)c3ccccc3n2)cc1`, the inhibition result in assay [2] and in assay [3] was “Active” each time.

As to `COC(=O)[C@H]1[C@H]2C[C@@H]3c4[nH]c5cc(OC)ccc5c4CCN3C[C@H]2C[C@@H](OC(=O)c2cc(OC)c(OC)c(OC)c2)[C@@H]1OC`, the inhibition entry in assay [2] and in assay [3] was “Active” each time.

`CCOC(=O)Nc1ccc2c(c1)N(C(=O)CCN1CCOCC1)c1ccccc1S2`: the inhibition in assay [1] is 23.7%.

Take `COc1cc2ncnc(Nc3ccc(F)c(Cl)c3)c2cc1OCCCN1CCOCC1` [GEFITINIB]: the inhibition in assay [1] is 94.2%. Also, the IC50 in assay [4] is 9.7 µM.

As to `COC(=O)C1=C(C)NC(C)=C(C(=O)OCCN(C)Cc2ccccc2)C1c1cccc([N+](=O)[O-])c1` (centres undefined) [NICARDIPINE], the inhibition in assay [1] was found to be 77.1%. In addition, the IC50 in assay [4] stood at 22.8 µM.

As for `Cc1ccc(-n2nc(C(C)(C)C)cc2NC(=O)Nc2ccc(OCCN3CCOCC3)c3ccccc23)cc1`, in assay [1], the inhibition was 47%.

Turning to `Cc1nc(Nc2ncc(C(=O)Nc3c(C)cccc3Cl)s2)cc(N2CCN(CCO)CC2)n1` [DASATINIB], the inhibition in assay [1] was 95.8%. In addition, the IC50 in assay [4] is 11.5 µM.
